Test results from ChEMBL document CHEMBL5550192, “Discovery of first-in-class PROTACs targeting maternal embryonic leucine zipper kinase (MELK) for the treatment of Burkitt lymphoma” (RSC Med Chem, 2024).
The source made the active and inactive calls. No cut-off for these calls is given here.

How the values were obtained:
[1] = biological target: T1, Protein cereblon/Maternal embryonic leucine zipper kinase (Homo sapiens, UniProt Q14680+Q96SW2); assay: PROTAC activity at CRBN/MELK in human Ramos cells assessed as induction of MELK degradation by immunoblot analysis; type: cell-based
Outline: (§1)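 Ramos cells in 12-well plates (1 mL medium) treated with compound at various concentrations. Lysed in 2X SDS sample buffer and boiled 15 min. Proteins resolved on 10% SDS-PAGE and transferred to PVDF. Probed with MELK, mTOR or p-mTOR antibodies, with β-actin/β-tubulin as loading controls. ECL detection, band densitometry, DC50 from nonlinear regression.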
Target sequence in this assay (Q14680 whole entry): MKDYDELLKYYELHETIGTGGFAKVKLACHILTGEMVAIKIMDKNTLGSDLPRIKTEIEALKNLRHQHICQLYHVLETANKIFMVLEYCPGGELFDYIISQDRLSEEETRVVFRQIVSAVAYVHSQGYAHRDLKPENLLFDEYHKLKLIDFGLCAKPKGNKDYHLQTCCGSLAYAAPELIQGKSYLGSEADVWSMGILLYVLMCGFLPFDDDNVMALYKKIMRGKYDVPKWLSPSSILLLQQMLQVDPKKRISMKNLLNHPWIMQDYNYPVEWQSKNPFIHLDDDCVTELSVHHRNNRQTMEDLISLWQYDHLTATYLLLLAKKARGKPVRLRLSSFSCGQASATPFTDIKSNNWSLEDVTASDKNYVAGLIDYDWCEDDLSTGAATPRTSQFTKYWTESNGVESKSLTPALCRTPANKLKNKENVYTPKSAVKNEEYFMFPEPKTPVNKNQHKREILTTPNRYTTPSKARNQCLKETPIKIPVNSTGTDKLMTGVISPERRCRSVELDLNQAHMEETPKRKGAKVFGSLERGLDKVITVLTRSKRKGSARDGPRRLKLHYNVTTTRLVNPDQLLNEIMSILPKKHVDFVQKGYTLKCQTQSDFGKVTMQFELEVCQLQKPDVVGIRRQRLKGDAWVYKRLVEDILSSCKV
Target sequence in this assay (Q96SW2 whole entry): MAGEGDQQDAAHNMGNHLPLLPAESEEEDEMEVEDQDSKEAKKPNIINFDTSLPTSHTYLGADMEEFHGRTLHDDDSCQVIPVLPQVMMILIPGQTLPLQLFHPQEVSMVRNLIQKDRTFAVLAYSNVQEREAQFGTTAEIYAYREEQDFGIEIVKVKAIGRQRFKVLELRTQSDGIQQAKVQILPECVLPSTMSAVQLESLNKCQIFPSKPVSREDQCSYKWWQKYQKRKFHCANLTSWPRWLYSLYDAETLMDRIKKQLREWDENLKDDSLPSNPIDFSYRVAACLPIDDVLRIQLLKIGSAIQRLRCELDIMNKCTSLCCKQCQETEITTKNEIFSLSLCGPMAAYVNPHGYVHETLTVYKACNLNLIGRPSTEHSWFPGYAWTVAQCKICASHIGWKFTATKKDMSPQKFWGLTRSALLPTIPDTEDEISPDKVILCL

[2] = biological target: T1, Protein cereblon/Maternal embryonic leucine zipper kinase; assay: PROTAC activity at CRBN/MELK in human Ramos cells assessed as residual activity at 5 uM measured after 48 hrs by immunoblot analysis relative to control; type: cell-based
Target sequence in this assay (Q14680 whole entry, looked up): as the sequence (Q14680 whole entry) above
Target sequence in this assay (Q96SW2 whole entry, looked up): as the sequence (Q96SW2 whole entry) above

[3] = Selectivity ratio of CC50 for human MDA-MB-231 cells to IC50 for human Ramos cells
MDA-MB-231 = assay: Cytotoxicity against human MDA-MB-231 cells assessed as inhibition of cell growth measured after 72 to 96 hrs by CCK-8 method; type: functional; conditions: time 72-96 hrs
Outline: (§2)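 MDA-MB-231 grown in DMEM with 10% FBS, 1% pen-strep, 1% NEAA and 50 μM 2-mercaptoethanol at 37°C, 5% CO₂. Plated at 3000 cells/well with compound diluted in medium from DMSO stock. Incubated 72–96 h, then CCK-8 added for 4 h. Absorbance read at 450 nm, normalized to DMSO-treated cells. EC50 from nonlinear regression.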

Ramos [4] = assay: Cytotoxicity against human Ramos cells assessed as inhibition of cell growth measured after 72 to 96 hrs by CCK-8 method; type: functional, cell-based
Outline: as §2, with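 “Ramos” for “MDA-MB-231”, “RPMI 1640” for “DMEM”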

[5] = biological target: T1, Protein cereblon/Maternal embryonic leucine zipper kinase; assay: PROTAC activity at CRBN/MELK in human Ramos cells assessed as induction of MELK degradation by immunoblot analysis relative to control; type: cell-based; outline: as §1
Target sequence in this assay (Q14680 whole entry, looked up): as the sequence (Q14680 whole entry) above
Target sequence in this assay (Q96SW2 whole entry, looked up): as the sequence (Q96SW2 whole entry) above

[6] = biological target: T1, Protein cereblon/Maternal embryonic leucine zipper kinase; assay: PROTAC activity at CRBN/MELK in human Ramos cells assessed as degradation of MELK by measuring half life at 20 uM measured for 48 hrs by Western blot analysis; type: cell-based
Target sequence in this assay (Q14680 whole entry, looked up): as the sequence (Q14680 whole entry) above
Target sequence in this assay (Q96SW2 whole entry, looked up): as the sequence (Q96SW2 whole entry) above

[7] = biological target: T1, Protein cereblon/Maternal embryonic leucine zipper kinase; assay: PROTAC activity at CRBN/MELK in human Ramos cells assessed as degradation of MELK at 20 uM pretreated with MLN4924 followed by compound addition and measured after 24 hrs by immunoblot analysis; type: cell-based
Target sequence in this assay (Q14680 whole entry, looked up): as the sequence (Q14680 whole entry) above
Target sequence in this assay (Q96SW2 whole entry, looked up): as the sequence (Q96SW2 whole entry) above

[8] = biological target: T1, Protein cereblon/Maternal embryonic leucine zipper kinase; assay: PROTAC activity at CRBN/MELK in human Ramos cells assessed as degradation of MELK at 20 uM pretreated with MG132 followed by compound addition and measured after 24 hrs by immunoblot analysis; type: cell-based
Target sequence in this assay (Q14680 whole entry, looked up): as the sequence (Q14680 whole entry) above
Target sequence in this assay (Q96SW2 whole entry, looked up): as the sequence (Q96SW2 whole entry) above

Ramos [9] = assay: Upregulation of MELK mRNA level in human Ramos cells at 20 uM incubated for 24 hrs by qPCR analysis; type: functional, cell-based
Outline: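 Ramos cells in 6-well plates exposed to 20 μM compound or DMSO for 24 h. MELK mRNA measured by qPCR with MELK-specific primers. Relative expression by the 2^-ΔΔCt method, normalized to 18S mRNA (actin also stated as internal control). Run in triplicate.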

DOHH-2 = assay: Upregulation of MELK mRNA level in human DOHH-2 cells at 20 uM incubated for 24 hrs by qPCR analysis; type: functional, cell-based
[10] = biological target: T1, Protein cereblon/Maternal embryonic leucine zipper kinase; assay: PROTAC activity at CRBN/MELK in human Ramos cells assessed as inhibition of mTOR phosphorylation at upto 64 uM measured after 24 hrs Western blot analysis; type: cell-based; outline: as §1
Target sequence in this assay (Q14680 whole entry, looked up): as the sequence (Q14680 whole entry) above
Target sequence in this assay (Q96SW2 whole entry, looked up): as the sequence (Q96SW2 whole entry) above

[11] = biological target: T1, Protein cereblon/Maternal embryonic leucine zipper kinase; assay: PROTAC activity at CRBN/MELK in human Ramos cells assessed as inhibition of mTOR phosphorylation measured after 24 hrs Western blot analysis; type: cell-based; outline: as §1
Target sequence in this assay (Q14680 whole entry): as the sequence (Q14680 whole entry) above
Target sequence in this assay (Q96SW2 whole entry): as the sequence (Q96SW2 whole entry) above

Ramos [12] = assay: Induction of apoptosis in human Ramos cells assessed as viable cells at 20 uM measured after 24 hrs by Annexin V-FITC and propidium iodide staining based flow cytometry analysis (reference value: 84.9%); type: functional; conditions: read-out: Activity
Outline: (§3)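 Ramos cells, 1×10^6 per well in 6-well plates, treated with compound or DMSO for 24 h. Washed in cold PBS, resuspended in Annexin V binding buffer, stained with Annexin V-FITC and propidium iodide. Populations quantified by flow cytometry.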

Ramos [13] = assay: Induction of apoptosis in human Ramos cells assessed as early apoptotic cells at 20 uM measured after 24 hrs by Annexin V-FITC and propidium iodide staining based flow cytometry analysis (reference value: 9.69%); type: functional; outline: as §3
Ramos [14] = assay: Induction of apoptosis in human Ramos cells assessed as late apoptotic cells at 20 uM measured after 24 hrs by Annexin V-FITC and propidium iodide staining based flow cytometry analysis (reference value: 5.05%); type: functional; outline: as §3
Ramos [15] = assay: Induction of apoptosis in human Ramos cells assessed as necrotic cells at 20 uM measured after 24 hrs by Annexin V-FITC and propidium iodide staining based flow cytometry analysis (reference value: 0.34%); type: functional; outline: as §3
Ramos [16] = assay: Induction of apoptosis in human Ramos cells at 20 uM measured after 24 hrs by calcein-AM/propidium iodide staining based fluorescence microscopic analysis; type: functional, cell-based
Outline: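 Ramos cells, 2×10^5 per well in 12-well plates, exposed to compound or DMSO for 24 h. Washed in cold PBS, then stained with calcein-AM/propidium iodide working solution for 30 min at 37°C in the dark. Examined by fluorescence microscopy.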

Ramos [17] = assay: Induction of cell cycle arrest in human Ramos cells assessed as accumulation of cells at G2/M phase at 10 uM measured after 24 hrs by propidium iodide staining based flow cytometry analysis; type: functional
Outline: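 Ramos cells exposed to compound or DMSO for 24 h, washed in cold PBS and fixed overnight in 70% ethanol. Stained with propidium iodide for 30 min at 37°C in the dark. Cell-cycle phase distribution determined by flow cytometry.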

HUVEC = assay: Cytotoxicity against human HUVEC cells at 4 uM measured after 24 hrs by tube formation assay; type: toxicity, cell-based
Outline: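 HUVEC, 3×10^4 cells/well, seeded on Matrigel-coated wells (Matrigel set 4 h at 37°C) in medium containing compound. Tubes imaged by optical microscopy and quantified by image analysis. Three independent experiments.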

CC(C)COc1cnccc1-c1cnn(-c2ccc(N3CCN(Cc4cn(CCOCCNc5ccc6c(c5)C(=O)N(C5CCC(=O)NC5=O)C6=O)nn4)CC3)cc2)c1 (centres undefined) gave a DC50 [1] of less than 5 µM and an Activity [2] of 49.3%.
In the case of CN1CCN(c2ccc(-n3cc(-c4ccncc4OCC4CCNCC4)cn3)cc2)CC1, the “Ratio CC50/IC50” value [3] is reported as 0.7, the CC50 (MDA-MB-231) is reported as 2.3 µM and the IC50 (Ramos [4]) is reported as 3.4 µM.
With COc1cc(-c2cn[nH]c2)ccc1C(=O)Nc1ccc2c(c1)CCNCC2 the “Ratio CC50/IC50” value [3] was 0.9, the CC50 (MDA-MB-231) was 7.9 µM and the IC50 (Ramos [4]) was 9.1 µM.
In the case of CC(C)COc1cnccc1-c1cnn(-c2ccc(N3CCN(Cc4cn(CCOCCOCCOCCOCCNc5ccc6c(c5)C(=O)N(C5CCC(=O)NC5=O)C6=O)nn4)CC3)cc2)c1 (centres undefined), the DC50 [1] is reported as less than 5 µM and the Activity [2] is reported as 42.7%.
Compound CC(C)COc1cnccc1-c1cnn(-c2ccc(N3CCN(Cc4cn(CCCCCCCNc5ccc6c(c5)C(=O)N(C5CCC(=O)NC5=O)C6=O)nn4)CC3)cc2)c1 (centres undefined) has a DC50 [1] of less than 5 µM and an Activity [2] of 37.7%.
In the case of CC(C)COc1cnccc1-c1cnn(-c2ccc(N3CCN(Cc4cn(CCOCCOCCNc5ccc6c(c5)C(=O)N(C5CCC(=O)NC5=O)C6=O)nn4)CC3)cc2)c1 (centres undefined), the “Ratio CC50/IC50” value [3] is reported as 7.6, the CC50 (MDA-MB-231) is reported as 13.8 µM and the DC50 [1] is reported as 2.1 µM. It also gave an Emax [5] of 91.6%, an EC50 (Ramos [4]) of 1.8 µM and an Activity [2] of 14.3%. For the same compound, the T1/2 [6] was less than 3 h, the Activity [7] was “inactive” and the Activity [8] was “inactive”. The Activity (Ramos [9]) was “Active”, the Activity (DOHH-2) was “Active” and the Activity [10] was “Active”. The EC50 [11] was 2.3 µM, the viability at 20 µM (Ramos [12]) was 44.9% and the Activity (Ramos [13]) was 42.1%. For the same compound, the Activity (Ramos [14]) was 12.8%, the Activity (Ramos [15]) was 0.25% and the Activity (Ramos [16]) was “Active”. The Activity (Ramos [17]) was “Active” and the Activity (HUVEC) was “Non-Toxic”.
CC(C)COc1cnccc1-c1cnn(-c2ccc(N3CCN(Cc4cn(CCOCCOCCOCCNc5ccc6c(c5)C(=O)N(C5CCC(=O)NC5=O)C6=O)nn4)CC3)cc2)c1 (centres undefined) gave a DC50 [1] of less than 5 µM and an Activity [2] of 49.6%.
